12 compounds from PubChem BioAssay can be followed below.

Test [1] can be described thus: inhibitors of TNFa-induced NFkB p65 translocation, primary screen, imaging, HUVEC, MLSMR starter and 10KST1 sets (AID 438;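 active = inhibition above 20% together with a positive visual image hit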;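 note: compound added about 3h40 before a 20 min TNFalpha stimulation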;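 for inhibition: signal is the nuclear over cytoplasmic p65 intensity ratio per well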). The settings on record: HUVEC TNFa-induced p65 nuclear translocation; cell count: measured here: nuclei count (cytotoxicity indicator), at 2.08 µM unless noted; inhibition: at 2 µM, stronger effect = higher value unless noted.
The nature of test [2]: inhibitors of E-selectin induction by TNFa, primary screen, imaging, HUVEC, immunofluorescence, MLSMR starter and 10KST1 sets (AID 487;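 active = visually confirmed hit in the image check and inhibition above 20%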;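 for inhibition: signal is fraction of cell area covered by stained E-selectin grains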;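 for nuclei count: 100% = median nuclei count of all wells on the same plate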). The conditions noted are these: HUVEC TNFalpha-induced E-selectin immunofluorescence imaging, at 2 µM; inhibition: stronger effect = higher value; nuclei count: measured here: cell number, toxicity.
Test [3] can be described thus: DUSP6 inhibitors restoring Erk phosphorylation by chemical complementation, primary imaging in DUSP6-transfected HeLa (AID 609).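 For inhibition: phospho-Erk level distribution per well compared with pooled transfected vehicle control wells.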 The settings on record: HeLa MKP-3 transfected, phospho-Erk imaging KS statistic, at 10 µM.
The target of test [4] is Dual specificity protein phosphatase 6 (Homo sapiens) (UniProt Q16828). The description is as above. The conditions noted are these: HeLa MKP-3 transfected, phospho-Erk imaging KS statistic, at 10 µM, stronger effect = higher value.
Sequence of Dual specificity protein phosphatase 6 (Homo sapiens) (Q16828 whole entry, looked up): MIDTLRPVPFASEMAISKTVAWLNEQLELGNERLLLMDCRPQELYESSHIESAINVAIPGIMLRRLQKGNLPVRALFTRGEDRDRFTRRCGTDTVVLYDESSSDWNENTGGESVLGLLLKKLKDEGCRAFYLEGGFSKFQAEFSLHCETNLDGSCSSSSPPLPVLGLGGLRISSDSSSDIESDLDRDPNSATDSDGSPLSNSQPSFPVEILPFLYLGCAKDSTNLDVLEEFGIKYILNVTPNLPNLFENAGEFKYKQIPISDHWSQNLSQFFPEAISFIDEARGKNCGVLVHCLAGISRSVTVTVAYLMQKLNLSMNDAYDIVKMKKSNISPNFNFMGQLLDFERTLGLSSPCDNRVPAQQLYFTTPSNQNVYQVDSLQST
Test [5] addresses Voltage-gated potassium channel subunit beta-2 (Rattus norvegicus) (UniProt P62483). The test can be described thus: KvBeta enzyme negative modulators, primary screen, biochemical, NADPH fluorescence (AID 622;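 active = fluorescence slope higher than the sample average by over 3 SD, cut at about -0.22 in these data, passing the limit was not always enough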;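 note: slope of raw intensity against log time taken from 70 to 1610 s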). The conditions noted are these: recombinant KvBeta, 4-cyanobenzaldehyde reduction, at 10 µM, stronger effect = higher value.
For test [6] the target is unchanged. The test can be described thus: KvBeta positive modulators, primary screen, biochemical, NADPH fluorescence (AID 623;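 active = NADPH fluorescence slope more negative than the mean of all samples by about 3 SD, 99.7% confidence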;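 note: fluorescence intensity change per second fitted from 20 to 320 s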). The settings on record: Recombinant KvBeta, NADPH fluorescence decrease slope, 10 min; at 10 µM; stronger effect = lower value.
Test [7] concerns the target Alpha-2C adrenergic receptor (Homo sapiens) (UniProt P18825). Description: modulators of alpha2C/GIRK thallium flux, primary screen, cell-based, HEK293 alpha2C/GIRK1/2 (AID 624;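 active = fluorescence slope after compound addition differing from the mean of all screened samples at 99.7% confidence, in either direction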;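 note: slope of fluorescence ratio to pre-addition baseline per second over 15 to 24 s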). The settings on record: thallium flux BTC fluorescence, at 10 µM, actives lie on both sides.
Test [8] is described as follows: inhibitors of larval lipid processing in zebrafish, primary screen, whole organism, PED6 fluorescence, gall bladder and intestine (AID 686;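 active = a full or partial loss of lipid-probe fluorescence in the fish gall bladder, intestine or both, judged by eye; inactive = no fluorescence loss, or compound toxic to the fish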;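 note: larvae 5 to 7 days old with five fish per well; signal comes from phospholipase A2 cleavage of quenched PED6 carried via bile; overnight exposure to compound and PED6 before scoring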). The conditions noted are these: Zebrafish larvae PED6 lipid processing, fluorescence scoring. In outline:
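Doses: 20 µM single dose. Test system: live zebrafish larvae aged 5-7 days, whole organism. Quantity: five larvae per well. Measured by: By-eye fluorescence microscopy. Reagent: ingested quenched lipid PED6 at 100 nM. Read-out: visual per-well fluorescence inhibition score. Times: overnight exposure of larvae to compound plus PED6.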

Test [9] is described as follows: inhibitors of Chlamydomonas gravitaxis, primary screen, whole organism, Chlamydomonas reinhardtii, WT vs cilia-less mutant, absorbance, 96-well (AID 463189;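 active = inhibition at or above 50% relative to wild type and mutant plate controls; inactive = inhibition below 50%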;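 note: 0% = wild type cc124 cells in DMSO and 100% = ciliumless bld1 mutant cells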). The conditions noted are these: OD600 absorbance, 2 days, at 10 µM, stronger effect = higher value.
Where [10] appears, read: measured here: cell density z-score.
Where [11] appears, read: measured here: nuclear c-Myc green intensity z-score.
Setting [12] is: measured here: nuclear pErk red intensity z-score, stronger effect = higher value.

Activity calls are given as the source filed them.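 Rule for the calls, unless noted: active = compounds giving at least 50% inhibition in the cell-based MKP-3 phosphatase rescue imaging test; inactive = the rest.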

Sequence of Alpha-2C adrenergic receptor (Homo sapiens) (P18825 whole entry, looked up): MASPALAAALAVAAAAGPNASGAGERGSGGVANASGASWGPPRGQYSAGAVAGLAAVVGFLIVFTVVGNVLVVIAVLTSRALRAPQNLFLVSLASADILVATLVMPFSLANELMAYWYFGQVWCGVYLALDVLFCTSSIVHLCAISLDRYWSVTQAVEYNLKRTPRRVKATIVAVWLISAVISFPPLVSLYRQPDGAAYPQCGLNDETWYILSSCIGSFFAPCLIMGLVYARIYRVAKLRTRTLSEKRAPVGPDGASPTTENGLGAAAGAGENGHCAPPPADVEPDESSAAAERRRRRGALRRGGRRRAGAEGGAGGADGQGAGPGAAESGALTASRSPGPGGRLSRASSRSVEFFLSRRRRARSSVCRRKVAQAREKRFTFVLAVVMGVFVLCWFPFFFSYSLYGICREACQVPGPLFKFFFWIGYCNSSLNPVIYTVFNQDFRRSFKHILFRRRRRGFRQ
Sequence of Voltage-gated potassium channel subunit beta-2 (Rattus norvegicus) (P62483 whole entry, looked up): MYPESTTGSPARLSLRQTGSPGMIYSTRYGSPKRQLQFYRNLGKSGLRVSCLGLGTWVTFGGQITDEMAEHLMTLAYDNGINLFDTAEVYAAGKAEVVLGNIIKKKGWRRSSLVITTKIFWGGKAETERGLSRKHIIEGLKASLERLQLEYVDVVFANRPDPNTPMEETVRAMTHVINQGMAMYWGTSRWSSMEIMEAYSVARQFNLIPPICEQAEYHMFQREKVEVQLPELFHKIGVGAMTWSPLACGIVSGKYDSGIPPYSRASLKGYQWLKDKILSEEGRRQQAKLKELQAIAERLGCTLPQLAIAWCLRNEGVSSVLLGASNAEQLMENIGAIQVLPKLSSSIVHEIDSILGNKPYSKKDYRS

With `CCCCc1nc2ccccc2c(=O)n1-c1ccccc1O`, the cell count in test [1] is 619. In addition, the inhibition was -3.2% (inactive) in [1], -6.5% (inactive) in [2], -4.78% (inactive) in test [4] and 2.52% (inactive) in test [9]. Besides, the nuclei count in test [2] was found to be 178%. Besides, the z-score in test [3] (setting [10]) is -0.399; in [3] (setting [11]), 0.344; in test [3] (setting [12]), 1.46. Besides, the fluorescence slope in test [5] is -0.36 (inactive). For the same compound, the NADPH fluorescence slope in [6] was 5.8e-06 (inactive). Besides, the slope in test [7] is 0.00524 (inactive). Also, the compound was classed as inactive in test [8].
The compound `O=c1[nH]c(=O)n(Cc2ccco2)c(O)c1C=NCCN1CCOCC1` showed a cell count in test [1] of 680. For the same compound, the inhibition was -12.4% (inactive) in test [1], -84.8% (inactive) in test [2], -8.95% (inactive) in test [4] and -10.1% (inactive) in test [9]. Further, in test [2], the nuclei count stood at 179%. Also, the values for the z-score in test [3] (setting [10]), in test [3] (setting [11]) and in [3] (setting [12]) were 0.97, -1.61 and 0.194, respectively. Further, the fluorescence slope in test [5] is -0.384 (inactive). In addition, the NADPH fluorescence slope in [6] was -2.1e-05 (inactive). Moreover, the slope in test [7] was 0.00707 (inactive). For the same compound, the outcome in test [8] was inactive.
The compound `CC(C)Cc1[nH]c(=O)c(C#N)c2c1CCC2` came in with a cell count in test [1] of 490. Besides, the inhibition in test [1] is 8.7% (inactive); in test [2] it was -51.3% (inactive); in test [4], -1.75% (inactive); in test [9], 20.8% (inactive). In addition, the nuclei count in test [2] came out at 119%. The z-score in test [3] (setting [10]) is 0.582; in [3] (setting [11]) it was 0.998; in [3] (setting [12]), -0.369. Further, the fluorescence slope in test [5] is -0.439 (inactive). Further, the NADPH fluorescence slope in [6] was -4.3e-06 (inactive). Further, in test [7], the slope is 0.00495 (inactive). Also, the outcome in test [8] was inactive.
`C=CCn1c(O)c(C=Nc2ccc(N(CC)CC)cc2)c(=O)[nH]c1=O` gave a cell count in test [1] of 321. Moreover, the inhibition in test [1] was 4.1% (inactive); in test [2], -65.7% (inactive); in test [4] it was -1.75% (inactive); in test [9], 25.3% (inactive). Moreover, the nuclei count in test [2] was 88.8%. Also, the z-score is -1.25 in test [3] (setting [10]), 0.816 in test [3] (setting [11]) and -0.799 in test [3] (setting [12]). Also, the fluorescence slope in test [5] was -0.321 (inactive). For the same compound, in test [6], the NADPH fluorescence slope was -6.9e-05 (inactive). Further, the slope in test [7] is 0.00606 (inactive). Moreover, the outcome in test [8] was inactive.
The compound `CCN(CC)c1ccc(N=Cc2c(O)n(-c3cc(OC)ccc3OC)c(=O)[nH]c2=O)cc1` yielded a cell count in test [1] of 462. In addition, the inhibition in [1] is 2.1% (inactive); in test [2], -25.3% (inactive); in test [4], 16.8% (inactive); in [9] it was 34.9% (inactive). Also, the nuclei count in [2] was found to be 172%. For the same compound, the z-score in test [3] (setting [10]) is -0.53; in test [3] (setting [11]), 0.14; in test [3] (setting [12]) it was 0.193. Besides, the fluorescence slope in test [5] was -0.37 (inactive). In addition, the NADPH fluorescence slope in test [6] was -5.8e-05 (inactive). Also, the slope in test [7] was 0.00328 (inactive). In test [8], the compound was called inactive.
In test [1], `CCCCCCn1c(O)c(C=NCCCn2ccnc2)c(=O)[nH]c1=O` registered a cell count of 654. Also, the inhibition in test [1] was -20.1% (inactive); in test [2], 13.9% (inactive); in [4] it was 2.71% (inactive); in test [9] it was 13.6% (inactive). In addition, the nuclei count in [2] was determined as 134%. In addition, the z-score in test [3] (setting [10]) was 1.42; in [3] (setting [11]), -1.88; in test [3] (setting [12]), -0.817. Besides, the fluorescence slope in test [5] is -0.5 (inactive). The NADPH fluorescence slope in [6] was -2e-06 (inactive). The slope in test [7] was 0.0065 (inactive). For the same compound, the call in test [8] was inactive.
In the case of `CCOc1ccccc1-n1c(O)c(C=Nc2ccc(N(CC)CC)cc2)c(=O)[nH]c1=O`, the cell count in [1] was determined as 588. The inhibition in test [1] is -15.7% (inactive); in test [2] it was -43.1% (inactive); in test [4], 6.04% (inactive); in [9] it was 7.21% (inactive). The compound further had a nuclei count in test [2] of 85.2%. In addition, the values for the z-score in test [3] (setting [10]), in test [3] (setting [11]) and in test [3] (setting [12]) were 2.24, -1.62 and -0.873, respectively. Besides, the fluorescence slope in [5] was -0.43 (inactive). Moreover, in [6], the NADPH fluorescence slope is -9.6e-06 (inactive). For the same compound, the slope in [7] is 0.0078 (inactive). The result in [8] was inactive.
Compound `Cc1c(N=Cc2c(O)n(CCc3ccccc3)c(=O)[nH]c2=O)c(=O)n(-c2ccccc2)n1C` returned a cell count in test [1] of 613. Besides, the inhibition in [1] is -20.6% (inactive); in test [2] it was -12.1% (inactive); in test [4], 14.4% (inactive); in test [9], 41.8% (inactive). Further, in test [2], the nuclei count came to 104%. Also, the z-score in test [3] (setting [10]) was 1.02; in [3] (setting [11]), -1.15; in [3] (setting [12]), -0.939. Also, the fluorescence slope in test [5] is -0.465 (inactive). Also, the NADPH fluorescence slope in test [6] is -1.6e-05 (inactive). Also, the slope in test [7] is 0.00632 (inactive). Moreover, in test [8], the compound was called inactive.
For `CCN(CC)CCN=Cc1c(O)n(CCc2ccccc2)c(=O)[nH]c1=O`, in [1], the cell count was 479. Besides, the inhibition was 7.8% (inactive) in test [1], -1.8% (inactive) in [2], 28% (inactive) in test [4] and -6.45% (inactive) in test [9]. The same compound gave a nuclei count in [2] of 88.8%. Further, the z-score was 0.714 in test [3] (setting [10]), -0.47 in test [3] (setting [11]) and -1.29 in [3] (setting [12]). Also, the fluorescence slope in test [5] was -0.368 (inactive). Also, in test [6], the NADPH fluorescence slope was 9.5e-06 (inactive). The slope in [7] is 0.00625 (inactive). Moreover, in test [8], the outcome was inactive.
`CC(=NCCO)c1c(O)n(C)c(=O)n(C)c1=O` showed a cell count in test [1] of 608. The inhibition in test [1] was -15.1% (inactive); in [2], -3.1% (inactive); in test [4], 31% (inactive); in test [9], -8.68% (inactive). Besides, in [2], the nuclei count stood at 90.8%. Moreover, the z-score was 2.05 in [3] (setting [10]), -1.46 in test [3] (setting [11]) and -1.21 in test [3] (setting [12]). The fluorescence slope in test [5] was -0.432 (inactive). The NADPH fluorescence slope in [6] is -4.7e-06 (inactive). For the same compound, in [7], the slope was 0.00689 (inactive). The result in test [8] was inactive.
`CCCCCCn1c(O)c(C=NCCN2CCCCC2)c(=O)[nH]c1=O` yielded a cell count in test [1] of 667. Also, the inhibition in test [1] was -17.9% (inactive); in [2], -47.5% (inactive); in test [4] it was 12.7% (inactive); in [9] it was 12.8% (inactive). Further, the nuclei count in [2] worked out at 141%. Further, the z-score in [3] (setting [10]) is 0.204; in test [3] (setting [11]), -1.24; in [3] (setting [12]), -1.39. Also, the fluorescence slope in [5] is -0.423 (inactive). Moreover, the NADPH fluorescence slope in [6] was -2.4e-06 (inactive). For the same compound, the slope in test [7] is 0.00602 (inactive). In test [8], the compound was called inactive.
Regarding `O=C1c2ccccc2C(=O)N1Cc1nc2ccccc2c(=O)n1-c1cccnc1`, in test [1], the cell count was 485. Moreover, the inhibition was -17.5% (inactive) in [1], 13.6% (inactive) in test [2], -4.27% (inactive) in test [4] and 6.55% (inactive) in test [9]. In test [2], the nuclei count is 113%. The figures for the z-score in [3] (setting [10]), in test [3] (setting [11]) and in test [3] (setting [12]) were -1.74, -0.21 and 1.85, respectively. Besides, in test [5], the fluorescence slope was -0.469 (inactive). Also, in test [6], the NADPH fluorescence slope was -1.2e-05 (inactive). The slope in test [7] was 0.00521 (inactive). Moreover, in test [8], the call was inactive.
